Data reported in paper PMC8178754 (The Journal of Cell Biology, 2021).
Blank lines part the entries; values can stand above or below the molecule they belong to.

Key:
[1] = tested on: cells lacking both Ulp2–kinetochore interactions (KIM-Ctf3 and SIM-SUMO); assay: Growth under chemical stress, cells lacking both Ulp2–kinetochore interactions; assay type: cell-based, yeast; conditions: KIM-Ctf3 and SIM-SUMO interactions both absent
Procedure, shortened: (§1)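 Strains were built by lithium acetate integration of PCR products and verified by sequencing or PCR. Cells were grown in YPD to OD600 ~1 and diluted to OD600 0.2. 10-fold serial dilutions in sterile water, 5 µl each, were spotted on YPD or YPD with hydroxyurea at indicated concentrations. Plates were incubated 2 or 3 d at 30°C, then imaged.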

ctf3-2A cells = assay: Spot assay, growth of mutant strains under chemical stress; assay type: cell-based, yeast; conditions: 10-fold serial dilutions, 30°C, 2 or 3 d; effects modest
Procedure, shortened: as §1

[2] = tested on: ctf3-2A ulp2–SIM-3A double mutant cells; assay: as above; assay type: cell-based, yeast; conditions: 10-fold serial dilutions, 30°C, 2 or 3 d
Procedure, shortened: as §1

[3] = tested on: ulp2–KIM-3A and ctf3-2A cells; assay: as above; assay type: cell-based, yeast; conditions: YPD + hydroxyurea; 10-fold dilution series
Procedure, shortened: as §1

[4] = tested on: Ctf3-2A (Ctf3–R594A,K596A); assay: GST pulldown with Ctf3-2A; assay type: binding, yeast; conditions: Fig. S2 A, 20 mM Tris, pH 8.5, 150 mM NaCl
Ctf3 = assay: GST-Ulp2-KIM pulldown from yeast cell extracts, Ctf3; assay type: binding; conditions: immobilized GST-Ulp2-KIM as bait; anti–Protein A blot
[5] = target: T1, Ctf3 complex (Ctf3, Mcm16, Mcm22) (yeast, UniProt Q12748;Q12262;P47167); assay: fluorescence polarisation
T1 sequence (Q12748 whole entry, chain 1 of 3): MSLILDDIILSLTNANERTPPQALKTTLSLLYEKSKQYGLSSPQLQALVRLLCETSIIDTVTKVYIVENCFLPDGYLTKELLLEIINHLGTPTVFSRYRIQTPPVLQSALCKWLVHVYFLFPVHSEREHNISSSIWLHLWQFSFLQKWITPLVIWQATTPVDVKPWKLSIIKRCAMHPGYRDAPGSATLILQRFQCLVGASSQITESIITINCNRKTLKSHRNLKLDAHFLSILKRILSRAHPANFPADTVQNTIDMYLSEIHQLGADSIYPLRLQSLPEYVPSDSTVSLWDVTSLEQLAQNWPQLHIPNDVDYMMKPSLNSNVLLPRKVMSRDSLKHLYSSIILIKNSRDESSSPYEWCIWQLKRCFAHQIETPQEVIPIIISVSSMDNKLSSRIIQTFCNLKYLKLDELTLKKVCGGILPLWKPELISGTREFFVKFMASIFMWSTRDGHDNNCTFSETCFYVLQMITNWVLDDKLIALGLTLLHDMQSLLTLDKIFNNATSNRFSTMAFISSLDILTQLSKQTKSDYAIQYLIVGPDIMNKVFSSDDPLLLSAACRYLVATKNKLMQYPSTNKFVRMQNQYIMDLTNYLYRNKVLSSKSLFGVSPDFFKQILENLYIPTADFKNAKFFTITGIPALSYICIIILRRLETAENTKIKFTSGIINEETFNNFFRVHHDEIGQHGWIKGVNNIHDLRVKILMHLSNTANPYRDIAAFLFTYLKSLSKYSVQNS
T1 sequence (Q12262 whole entry, chain 2 of 3): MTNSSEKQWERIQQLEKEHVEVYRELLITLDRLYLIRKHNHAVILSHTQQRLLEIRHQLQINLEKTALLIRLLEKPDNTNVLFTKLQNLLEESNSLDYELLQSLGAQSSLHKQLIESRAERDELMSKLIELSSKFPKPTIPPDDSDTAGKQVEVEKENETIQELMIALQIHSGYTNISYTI
T1 sequence (P47167 whole entry, chain 3 of 3): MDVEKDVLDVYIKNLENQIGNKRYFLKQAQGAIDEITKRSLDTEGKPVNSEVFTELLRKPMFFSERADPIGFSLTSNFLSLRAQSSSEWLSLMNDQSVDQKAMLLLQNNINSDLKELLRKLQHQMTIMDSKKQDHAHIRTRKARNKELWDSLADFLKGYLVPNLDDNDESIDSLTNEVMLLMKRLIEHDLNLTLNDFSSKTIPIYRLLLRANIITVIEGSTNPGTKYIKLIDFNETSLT

[6] = target: T1, Ctf3 complex (Ctf3, Mcm16, Mcm22); assay: pull-down

Molecule: CCCCNC(=O)n1c(NC(=O)OC)nc2ccccc21 [benomyl]
- viability/sensitivity of cells lacking both Ulp2–kinetochore interactions [1]: Compromised viability
- sensitivity of ctf3-2A cells (ctf3-2A cells): sensitizes cells to hydroxyurea and benomyl
- sensitivity of ctf3-2A ulp2–SIM-3A double mutant cells [2]: pronounced

Molecule: NC(=O)NO [hydroxyurea]
- viability/sensitivity of cells lacking both Ulp2–kinetochore interactions [1]: much more sensitive
- sensitivity of ctf3-2A cells (ctf3-2A cells): sensitizes cells to hydroxyurea
- sensitivity of ctf3-2A ulp2–SIM-3A double mutant cells [2]: pronounced
- sensitivity of ulp2–KIM-3A and ctf3-2A cells [3]: elevated sensitivity

B1: GST-Ulp2-KIM: GST fusion of the Ulp2 kinetochore interaction motif (KIM) (protein)
chain: MSARKRKFNSLKPLDTLNSSRASSPRSSASLPPKRYNTFRKDPKIVDHLNNASTKDFLPVLSMNSESKRQIELSDNDVDNNDEGEGVNSGCSDQDFEPLQSSPLKRHSSLKSTSNGLLFQMSNNLGNGSPEPAVASTSPNGSIISTKLNLNGQFSCVDSKTLRIYRHKAPCIMTFVSDHNHPKFSLYFQQSVIYNSQVNLLDDVELIILDKKNSFMAIILKDLKKVKMILDVNNSSININTNILIWSTASSASNKKIKSIKRFLLMSYSSSIKVEILDHKEQILERLKHLIHPISSSSPSLNMERAINSTKNAFDSLRLKKTKLSTNDDESPQIHTHFLSNKPHGLQSLTKRTRIASLGKKEHSISVPKSNISPSDFYNTNGTETLQSHAVSQLRRSNRFKDVSDPANSNSNSEFDDATTEFETPELFKPSLCYKFNDGSSYTITNQDFKCLFNKDWVNDSILDFFTKFYIESSIEKSIIKREQVHLMSSFFYTKLISNPADYYSNVKKWVNNTDLFSKKYVVIPINISYHWFSCIITNLDAILDFHQNKDKNDAINSDEISINNPLVNILTFDSLRQTHSREIDPIKEFLISYALDKYSIQLDKTQIKMKTCPVPQQPNMSDCGVHVILNIRKFFENPVETIDVWKNSKIKSKHFTAKMINKYFDKNERNSARKNLRHTLKLLQLNYISYLKKENLYEEVMQMEEKKSTNINNNENYDDDDEEIQIIENIDQSSKDNNAQLTSEPPCSRSSSISTTEREPTELHNSVVRQPTGEIITDNEDPVRAASPETASVSPPIRHNILKSSSPFISESANETEQEEFTSPYFGRPSLKTRAKQFEGVSSPIKNDQALSSTHDIMMPSPKPKRIYPSKKIPQLSSHVQSLSTDSMERQSSPNNTNIVISDTEQDSRLGVNSESKNTSGIVNRDDSDVNLIGSSLPNVAEKNHDNTQESNGNNDSLGKILQNVDKELNEKLVDIDDVAFSSPTRGIPRTSATSKGSNAQLLSNYGDENNQSQDSVWDEGRDNPILLEDEDP
- Ulp2–KIM interaction with Ctf3-2A in pulldown [4]: Ctf3-2A does not support the Ulp2–KIM interaction

B2: Ulp2: nuclear enzyme that removes SUMO chains from modified substrates; in pulldown represented by GST-Ulp2-KIM bait (protein, UniProt P40537 1-1034, looked up)
Ubiquitin-like-specific …: MSARKRKFNSLKPLDTLNSSRASSPRSSASLPPKRYNTFRKDPKIVDHLNNASTKDFLPVLSMNSESKRQIELSDNDVDNNDEGEGVNSGCSDQDFEPLQSSPLKRHSSLKSTSNGLLFQMSNNLGNGSPEPAVASTSPNGSIISTKLNLNGQFSCVDSKTLRIYRHKAPCIMTFVSDHNHPKFSLYFQQSVIYNSQVNLLDDVELIILDKKNSFMAIILKDLKKVKMILDVNNSSININTNILIWSTASSASNKKIKSIKRFLLMSYSSSIKVEILDHKEQILERLKHLIHPISSSSPSLNMERAINSTKNAFDSLRLKKTKLSTNDDESPQIHTHFLSNKPHGLQSLTKRTRIASLGKKEHSISVPKSNISPSDFYNTNGTETLQSHAVSQLRRSNRFKDVSDPANSNSNSEFDDATTEFETPELFKPSLCYKFNDGSSYTITNQDFKCLFNKDWVNDSILDFFTKFYIESSIEKSIIKREQVHLMSSFFYTKLISNPADYYSNVKKWVNNTDLFSKKYVVIPINISYHWFSCIITNLDAILDFHQNKDKNDAINSDEISINNPLVNILTFDSLRQTHSREIDPIKEFLISYALDKYSIQLDKTQIKMKTCPVPQQPNMSDCGVHVILNIRKFFENPVETIDVWKNSKIKSKHFTAKMINKYFDKNERNSARKNLRHTLKLLQLNYISYLKKENLYEEVMQMEEKKSTNINNNENYDDDDEEIQIIENIDQSSKDNNAQLTSEPPCSRSSSISTTEREPTELHNSVVRQPTGEIITDNEDPVRAASPETASVSPPIRHNILKSSSPFISESANETEQEEFTSPYFGRPSLKTRAKQFEGVSSPIKNDQALSSTHDIMMPSPKPKRIYPSKKIPQLSSHVQSLSTDSMERQSSPNNTNIVISDTEQDSRLGVNSESKNTSGIVNRDDSDVNLIGSSLPNVAEKNHDNTQESNGNNDSLGKILQNVDKELNEKLVDIDDVAFSSPTRGIPRTSATSKGSNAQLLSNYGDENNQSQDSVWDEGRDNPILLEDEDP
- pulldown of Ctf3 from yeast cell extract (Ctf3): Ctf3, but not Ctf3-2A, binds Ulp2

- Kd [5]: ~0.9 µM
B3: FITC-Ulp2-KIM peptide (Ulp2-927-937) (peptide)
peptide: DDSDVNLIGSS
modifications: FITC-AHA on the N-terminus (FITC-AHA-DDSDVNLIGSS)

- binding result [6]: binds
B4: GST-Ulp2-927-937 (peptide)
chain: DDSDVNLIGSS

- binding result [6]: binds
B5: GST-Ulp2-KIM 1DA-1 (Ulp2-D927A) (peptide)
chain: ADSDVNLIGSS

- binding result [6]: binds
B6: GST-Ulp2-927-937 N932A (peptide)
chain: DDSDVALIGSS
